Results published in ChEMBL document CHEMBL4190374, “Structure-Function Evaluation of Imidazopyridine Derivatives Selective for δ-Subunit-Containing γ-Aminobutyric Acid Type A (GABAA) Receptors” (J Med Chem, 2018).

What was measured:
[1] = target: Gamma-aminobutyric acid receptor subunit alpha-4/beta-3/delta (Rattus norvegicus, UniProt P18506+P28471+P63079); assay: Displacement of [3H]EBOB from rat GABA-A receptor alpha4beta3delta expressed in HEK293 cell membranes after 90 mins by liquid scintillation counting analysis
How it was run: (§1)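 Crude membranes from HEK 293 cells transiently Ca-phosphate-transfected with rat subunit cDNAs, harvested at 48 h. Membranes (150-200 µg protein) incubated with 3 nM [3H]EBOB in 50 mM Tris/citrate pH 7.3 plus 0.2 M NaCl. Compound up to 10 µM, final DMSO 0.1%, no GABA, 90 min at 21 °C. Bound radioligand collected by GF/C filtration and counted by scintillation.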

[2] = target: T1, Gamma-aminobutyric acid receptor subunit alpha-1/beta-3/gamma-2 (Rattus norvegicus) (UniProt P18508+P62813+P63079); assay: Modulation of rat […] GABA-A receptor alpha1beta3gamma2 expressed in HEK293 cells up to 10 uM in presence of GABA by patch-clamp assay relative to control; format: cell-based
How it was run: (§2)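 Rat GABA-A subunits were transiently co-transfected with eGFP into HEK293 cells on coverslips. Fluorescent cells were recorded by whole-cell patch clamp 48 h later; bath pH 7.4, KCl/KOH pipette pH 7.2. Compound was applied at increasing concentrations up to 10 µM with the receptor-specific GABA EC20. Peak currents were fitted logistically for EC50, Hill and % modulation, as mean ± S.E.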

[3] = target: Gamma-aminobutyric acid receptor subunit alpha-6/beta-2 (Rattus norvegicus) (UniProt P30191+P63138); assay: Displacement of [3H]EBOB from rat GABA-A receptor alpha6beta2 expressed in HEK293 cell membranes up to 10 uM after 90 mins by liquid scintillation counting analysis relative to control; how it was run: as §1
[4] = target: T2, Gamma-aminobutyric acid receptor subunit alpha-4/beta-3/delta (Rattus norvegicus) (UniProt P18506+P28471+P63079); assay: Modulation of rat […] GABA-A receptor alpha4beta3delta expressed in HEK293 cells up to 10 uM in presence of GABA by patch-clamp assay relative to control; format: cell-based; how it was run: as §2
[5] = target: Gamma-aminobutyric acid receptor subunit alpha-4/beta-3 (Rattus norvegicus, UniProt P28471+P63079); assay: Displacement of [3H]EBOB from rat GABA-A receptor alpha4beta3 expressed in HEK293 cell membranes after 90 mins by liquid scintillation counting analysis; how it was run: as §1
[6] = target: Gamma-aminobutyric acid receptor subunit alpha-6/beta-3 (Rattus norvegicus, UniProt P30191+P63079); assay: Modulation of rat […] GABA-A receptor alpha6beta3 expressed in HEK293 cells in presence of GABA by patch-clamp assay; format: cell-based; how it was run: as §2
[7] = target: Gamma-aminobutyric acid receptor subunit alpha-4/beta-3 (Rattus norvegicus) (UniProt P28471+P63079); assay: Agonist activity at rat […] GABA-A receptor alpha4beta3 expressed in HEK293 cells assessed as ratio of I0 to GABA Imax at 10 uM in absence of GABA by patch-clamp assay; format: cell-based
How it was run: (§3)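 Whole-cell patch clamp on single fluorescent HEK 293 cells 48 h after transient co-transfection with rat subunit cDNAs plus eGFP. Extracellular solution 135 mM NaCl, 5.3 mM KCl, 2 mM CaCl2, 2 mM MgSO4, 10 mM HEPES pH 7.4, perfused 3 mL/min. Compound at 10 µM without GABA. Current expressed relative to 1 mM GABA at the same receptor (I0/Imax GABA), mean ± S.D. of n experiments.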

[8] = target: T3, Gamma-aminobutyric acid receptor subunit alpha-1/beta-3 (Rattus norvegicus) (UniProt P62813+P63079); assay: Agonist activity at rat […] GABA-A receptor alpha1beta3 expressed in HEK293 cells assessed as ratio of I0 to GABA Imax at 10 uM in absence of GABA by patch-clamp assay; format: cell-based; how it was run: as §3
[9] = target: T4, Gamma-aminobutyric acid receptor subunit alpha-4/beta-3/gamma-2 (Rattus norvegicus) (UniProt P18508+P28471+P63079); assay: Displacement of [3H]EBOB from rat GABA-A receptor alpha4beta3gamma2 expressed in HEK293 cell membranes up to 10 uM after 90 mins by liquid scintillation counting analysis relative to control; how it was run: as §1
[10] = target: T5, Gamma-aminobutyric acid receptor subunit alpha-6/beta-3/gamma-2 (Rattus norvegicus) (UniProt P18508+P30191+P63079); assay: Displacement of [3H]EBOB from rat GABA-A receptor alpha6beta3gamma2 expressed in HEK293 cell membranes up to 10 uM after 90 mins by liquid scintillation counting analysis relative to control; how it was run: as §1
[11] = target: Gamma-aminobutyric acid receptor subunit alpha-1/beta-3 (Rattus norvegicus, UniProt P62813+P63079); assay: Modulation of rat […] GABA-A receptor alpha1beta3 expressed in HEK293 cells in presence of GABA by patch-clamp assay; format: cell-based
How it was run: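 Whole-cell patch clamp on eGFP-co-transfected HEK 293 cells expressing rat subunits, recorded 48 h post-transfection. KCl/KOH-based pipette solution, pH 7.2. Rising compound concentrations up to 10 µM co-applied with the receptor-specific GABA EC20. Peak currents fitted to a logistic function giving EC50, Hill coefficient and % modulation, mean ± S.E. of n experiments.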

[12] = target: Gamma-aminobutyric acid receptor subunit alpha-1/beta-3/delta (Rattus norvegicus) (UniProt P18506+P62813+P63079); assay: Agonist activity at rat […] GABA-A receptor alpha1beta3delta expressed in HEK293 cells assessed as ratio of I0 to GABA Imax at 10 uM in absence of GABA by patch-clamp assay; format: cell-based; how it was run: as §3
[13] = target: GABA A receptor alpha-6/beta-2/gamma-2 (Rattus norvegicus) (UniProt P18508+P30191+P63138); assay: Displacement of [3H]EBOB from rat GABA-A receptor alpha6beta2gamma2 expressed in HEK293 cell membranes up to 10 uM after 90 mins by liquid scintillation counting analysis relative to control; how it was run: as §1
[14] = target: T3, Gamma-aminobutyric acid receptor subunit alpha-1/beta-3 (Rattus norvegicus); assay: Displacement of [3H]EBOB from rat GABA-A receptor alpha1beta3 expressed in HEK293 cell membranes at 10 uM after 90 mins by liquid scintillation counting analysis relative to control; how it was run: as §1
[15] = target: T1, Gamma-aminobutyric acid receptor subunit alpha-1/beta-3/gamma-2 (Rattus norvegicus); assay: Displacement of [3H]EBOB from rat GABA-A receptor alpha1beta3gamma2 expressed in HEK293 cell membranes at 10 uM after 90 mins by liquid scintillation counting analysis relative to control; how it was run: as §1
[16] = target: T5, Gamma-aminobutyric acid receptor subunit alpha-6/beta-3/gamma-2 (Rattus norvegicus); assay: Modulation of rat […] GABA-A receptor alpha6beta3gamma2 expressed in HEK293 cells up to 10 uM in presence of GABA by patch-clamp assay relative to control; format: cell-based; how it was run: as §2
Rattus norvegicus = species: Rattus norvegicus; assay: Selectivity ratio of IC50 for rat GABA-A receptor alpha4beta3gamma2 expressed in HEK293 cells to IC50 for rat GABA-A receptor alpha4beta3delta expressed in HEK293 cells; format: cell-based
[17] = target: T2, Gamma-aminobutyric acid receptor subunit alpha-4/beta-3/delta (Rattus norvegicus); assay: Agonist activity at rat […] GABA-A receptor alpha4beta3delta expressed in HEK293 cells assessed as ratio of I0 to GABA Imax at 10 uM in absence of GABA by patch-clamp assay; format: cell-based; how it was run: as §3
[18] = target: T4, Gamma-aminobutyric acid receptor subunit alpha-4/beta-3/gamma-2 (Rattus norvegicus); assay: Agonist activity at rat […] GABA-A receptor alpha4beta3gamma2 expressed in HEK293 cells assessed as ratio of I0 to GABA Imax at 10 uM in absence of GABA by patch-clamp assay; format: cell-based; how it was run: as §3

Sequence of Gamma-aminobutyric acid receptor subunit alpha-1/beta-3 (P62813 whole entry): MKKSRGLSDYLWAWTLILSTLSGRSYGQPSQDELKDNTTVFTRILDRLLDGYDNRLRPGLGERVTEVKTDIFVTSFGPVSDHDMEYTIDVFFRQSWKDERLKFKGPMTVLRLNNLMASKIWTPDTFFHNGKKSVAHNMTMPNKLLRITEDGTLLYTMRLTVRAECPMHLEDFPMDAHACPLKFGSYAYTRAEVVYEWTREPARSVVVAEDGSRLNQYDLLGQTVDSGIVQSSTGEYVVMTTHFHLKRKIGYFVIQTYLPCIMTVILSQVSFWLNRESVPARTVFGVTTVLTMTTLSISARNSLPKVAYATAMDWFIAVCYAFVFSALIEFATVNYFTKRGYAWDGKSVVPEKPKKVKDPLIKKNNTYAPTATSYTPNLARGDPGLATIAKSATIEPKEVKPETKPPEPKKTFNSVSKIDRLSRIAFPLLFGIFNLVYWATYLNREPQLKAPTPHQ
Sequence of Gamma-aminobutyric acid receptor subunit alpha-1/beta-3 (P63079 whole entry): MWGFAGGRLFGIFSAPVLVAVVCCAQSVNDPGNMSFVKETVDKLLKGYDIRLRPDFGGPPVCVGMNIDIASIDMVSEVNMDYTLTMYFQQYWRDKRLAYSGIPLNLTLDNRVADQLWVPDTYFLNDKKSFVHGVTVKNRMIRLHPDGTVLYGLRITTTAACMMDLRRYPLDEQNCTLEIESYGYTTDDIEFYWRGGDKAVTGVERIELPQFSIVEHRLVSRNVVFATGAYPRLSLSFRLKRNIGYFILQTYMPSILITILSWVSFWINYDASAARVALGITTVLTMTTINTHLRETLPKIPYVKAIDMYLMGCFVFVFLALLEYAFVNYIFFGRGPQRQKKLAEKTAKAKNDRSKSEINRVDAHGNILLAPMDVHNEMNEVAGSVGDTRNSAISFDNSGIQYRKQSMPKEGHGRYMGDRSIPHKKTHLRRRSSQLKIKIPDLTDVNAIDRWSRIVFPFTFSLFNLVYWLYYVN
Sequence of Gamma-aminobutyric acid receptor subunit alpha-6/beta-3 (P30191 whole entry): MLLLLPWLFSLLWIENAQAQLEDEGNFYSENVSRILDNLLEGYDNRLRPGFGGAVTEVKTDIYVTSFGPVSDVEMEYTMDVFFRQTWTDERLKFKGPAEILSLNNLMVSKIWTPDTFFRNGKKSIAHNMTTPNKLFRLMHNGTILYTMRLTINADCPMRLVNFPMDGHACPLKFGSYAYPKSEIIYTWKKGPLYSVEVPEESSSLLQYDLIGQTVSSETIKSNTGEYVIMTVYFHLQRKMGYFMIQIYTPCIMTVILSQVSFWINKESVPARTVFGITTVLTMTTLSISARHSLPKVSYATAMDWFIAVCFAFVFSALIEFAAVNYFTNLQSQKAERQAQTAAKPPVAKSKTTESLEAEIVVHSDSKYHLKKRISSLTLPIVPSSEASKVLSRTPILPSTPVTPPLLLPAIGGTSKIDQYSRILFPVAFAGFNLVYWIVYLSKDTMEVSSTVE
Sequence of Gamma-aminobutyric acid receptor subunit alpha-6/beta-3 (P63079 whole entry): as the sequence (P63079 whole entry) above
Sequence of Gamma-aminobutyric acid receptor subunit alpha-4/beta-3 (P28471 whole entry): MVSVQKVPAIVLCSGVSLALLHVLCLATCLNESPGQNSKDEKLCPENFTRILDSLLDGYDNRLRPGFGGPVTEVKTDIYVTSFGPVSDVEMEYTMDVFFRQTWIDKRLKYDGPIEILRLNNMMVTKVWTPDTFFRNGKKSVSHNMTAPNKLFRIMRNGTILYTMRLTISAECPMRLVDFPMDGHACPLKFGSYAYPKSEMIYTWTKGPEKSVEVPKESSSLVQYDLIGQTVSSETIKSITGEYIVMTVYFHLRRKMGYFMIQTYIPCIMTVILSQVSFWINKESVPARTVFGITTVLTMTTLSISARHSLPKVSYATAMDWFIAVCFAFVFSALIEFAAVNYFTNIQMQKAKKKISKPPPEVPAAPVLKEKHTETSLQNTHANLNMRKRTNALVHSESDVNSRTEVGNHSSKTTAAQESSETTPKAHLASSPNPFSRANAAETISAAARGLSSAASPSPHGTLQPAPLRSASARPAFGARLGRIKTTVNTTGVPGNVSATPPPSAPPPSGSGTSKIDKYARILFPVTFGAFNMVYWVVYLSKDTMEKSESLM
Sequence of Gamma-aminobutyric acid receptor subunit alpha-4/beta-3 (P63079 whole entry): as the sequence (P63079 whole entry) above
Sequence of Gamma-aminobutyric acid receptor subunit alpha-4/beta-3/delta (P18506 whole entry): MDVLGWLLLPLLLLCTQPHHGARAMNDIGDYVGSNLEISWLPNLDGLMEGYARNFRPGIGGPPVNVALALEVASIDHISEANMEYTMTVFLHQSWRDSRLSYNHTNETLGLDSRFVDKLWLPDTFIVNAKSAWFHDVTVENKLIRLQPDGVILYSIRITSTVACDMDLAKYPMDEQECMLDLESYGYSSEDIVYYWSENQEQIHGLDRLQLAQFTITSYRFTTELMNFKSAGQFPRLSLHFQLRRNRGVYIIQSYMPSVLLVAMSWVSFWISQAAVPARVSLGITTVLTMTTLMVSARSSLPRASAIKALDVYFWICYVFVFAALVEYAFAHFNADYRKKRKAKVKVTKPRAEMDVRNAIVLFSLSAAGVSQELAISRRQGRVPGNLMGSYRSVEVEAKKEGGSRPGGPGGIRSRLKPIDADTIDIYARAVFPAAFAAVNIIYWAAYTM
Sequence of Gamma-aminobutyric acid receptor subunit alpha-4/beta-3/delta (P28471 whole entry): as the sequence (P28471 whole entry) above
Sequence of Gamma-aminobutyric acid receptor subunit alpha-4/beta-3/delta (P63079 whole entry): as the sequence (P63079 whole entry) above

## O=C(Nc1c(-c2cccs2)nc2c(Br)cc(Br)cn12)c1ccc(Cl)cc1
[1]
  IC50: 510 nM
[2]
  Activity: 139%
[3]
  Imax: 93%
[4]
  Activity: 297%
[5]
  IC50: 1860 nM
[6]
  EC50: 170 nM
[7]
  Ratio: 0.124
[8]
  Ratio: 0.074
[9]
  Imax: 67%
[10]
  Imax: 94%
[11]
  EC50: 100 nM
[12]
  Ratio: 0.323
[13]
  Imax: 89%
[14]
  Imax: 25%
[15]
  Imax: 13%
[16]
  Activity: 157%
Rattus norvegicus
  Ratio IC50: 7
[17]
  Ratio: 1.61
[18]
  Ratio: 0.163
